The RNAGym collection of RNA variant scans (doi:10.1126/science.aae0568)
Fewer inactive variants are shown than the library holds.

B1: tRNA (parent)
chain: GUUCCGUUGGCGUAAUGGUAACGCGUCUCCCUCCUAAGGAGAAGACUGCGGGUUCGAGUCCCGUACGGAACG

Variants of: B1
Test: yeast fitness relative to wild type (ratio to wild type); higher = fitter; tRNA-Arg(CCU), competitive growth, 37 C, YPD
Method in brief: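 Variants of the tRNA-Arg(CCU) gene, chemically synthesised with a 3% per-site mutation rate at 69 sites, were placed at the native genomic locus in Saccharomyces cerevisiae. The pooled strains were competed in YPD at 37°C for 24 hours in six parallel replicates. Gene amplicons from the start population and from each end population were read by 100-nucleotide paired-end sequencing. Darwinian fitness relative to wild type came from changes in genotype frequencies; genotypes needed ≥ 100 starting reads, and estimates < 0.5 were set to 0.5.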

Variant	yeast fitness
GUUCCGUUGGCGUAAUGGUAUCGCGUCUCCCUCCUCACGAGAAGACUGCGGGUUCGACUCCCGUACGGCACG [A21U A36C G38C G58C A69C]	≤ 0.5
GUUCCGUUGGCGUAAUGGUAGCGCGACUCCCUCUUAAGGAGAAGACUGCCGGUUCGAGUCCUGUACGGAACG [A21G U26A C34U G50C C62U]	≤ 0.5
GUUCCGUUGGCGUAAUGGUAUCGCGUCUCCCUCCUCAGGAGAAGACUGCGGGUUCGAGUGCCGUCCGGAACG [A21U A36C C60G A65C]	0.575
GUUCCGUUGGCGUAAUGGUAGCGCGUCUCCCUCCUAAGGAGAAGACAGCGGGUUCGAGUCCCGUACGAAACG [A21G U47A G68A]	0.685
GUUCCGUUGGCGUAAUGGUAGCGCGUCUCCCUCCUAAGGAGAAGACUGCGGGUUCGAGACCCGUACGGGACG [A21G U59A A69G]	≤ 0.5
GUUCCGUUGGCGUAAUGGUAGCGCGUCUCCCUCCUAAGGAGAAGACUGCGGGUUCGACUCCCGUACGGAACG [A21G G58C]	1.01
GUUCCGUUGGCGUAAUGGUAGCGCGUCUCCCUCCUAAGGAGAAGACUGCGGGUUCGAGUCCCUUACGGAACG [A21G G63U]	0.752
GUUCCGUUGGCGUAAUGGUAGCGCGUCUCCCUCCUAAGGAGAAGACUGCGGGAACGAGUCCCGUACGGAACG [A21G U53A U54A]	≤ 0.5
GUUCCGUUGGCGUAAUGGUAGCGCGCCUCCCUCCUAAGGUGAAGACUGUGGGUUCGAGUCCCGUACGGAACG [A21G U26C A40U C49U]	≤ 0.5
GUUCCGUUGGCGUAAUGGUAGCGCGUCUCCCUCCUAAGGAGAAGACUGCGGGUUCGAGUCCCGUACUGCACG [A21G G67U A69C]	0.528
GUUCCGUUGGCGUAAUGGUAUCGCGUCUCCCUCCUCAGGAGAAGACUGAGGGUUCGAGUCCUGUUCGGAACG [A21U A36C C49A C62U A65U]	≤ 0.5
GUUCCGUUGGCGUAAUGGUAGCGCGUCUCCCCCGUAAGGAGAAGACUGCGGGUUCGAGUCCCGUACGGAACG [A21G U32C C34G]	≤ 0.5
GUUCCGUUGGCGUAAUGGUAUCGCGUCUCCCUCCUUAGGAGAAGACUGCGGGUUCGAGUCCCGUGCGGAACG [A21U A36U A65G]	0.589
GUUCCGUUGGCGUAAUGGUAUCGCGUCUCCCUCCUGAGGAGAAGACUGCGGGUUCGAGUCCCGUACGGAACG [A21U A36G]	0.804
GUUCCGUUGGCGUAAUGGUAUCGCGUCUCCCUCCUCAGGAGAAGACUGCGGGUUCGAGUCCCGUACGGAACG [A21U A36C]	≤ 0.5
GUUCCGUUGGCGUAAUGGUAUCGCGUCUCCCUCCUUAGGAGAAGACUGCGGGUUCGAAUCCCGUACGGAACG [A21U A36U G58A]	≤ 0.5
GUUCCGUUGGCGUAAUGGUAUCGCGUCUCCCUCCUAGGGAGAAGACUGCCGGUUCCAGUCCCGUACGGAACG [A21U A37G G50C G56C]	≤ 0.5
GUUCCGUUGGCGUAAUGGUAGCGCGUCUCCCUCCUAAGGAGAAGACUGCGGGAUCGAGUCCCGUACGGAACG [A21G U53A]	0.651
GUUCCGUUGGCGUAAUGGUAGCGCGUCUCCCUCCUAAGGAGAAGACUGCGGGUUCGAGUCCCGUACAGAACG [A21G G67A]	0.956

Variant	yeast fitness
GUUCCGUUGGCGUAAUGGUAGCGCGUCUCCCUCCUAAGGAGAAGACUGCGGGUUCGAGUCCCGUACCGAACG [A21G G67C]	0.865
GUUCCGUUGGCGUAAUGGUAUCGCGUCUCCCUCCUGAGGAGAAGACUGAGGGUUCGAGUCCCAUACGGAACG [A21U A36G C49A G63A]	≤ 0.5
GUUCCGUUGGCGUAAUGGUAGCGCGUCUCCCUCCUAAGGAGAAGACUGCGGGUUCGAGUCCCGAACGGAACG [A21G U64A]	0.877
GUUCCGUUGGCGUAAUGGUAGCGCGUCUCCCGCCUAAGGAGAAGACUGCGGGUUCGAGUCCCGUACGGAACG [A21G U32G]	0.576
GUUCCGUUGGCGUAAUGGUAGCGCGUCUCCCACCUAAGGAGAAGACUGCGGGUUCGAGUCCCGUACGGAACG [A21G U32A]	0.661
GUUCCGUUGGCGUAAUGGUAGCGCGUCUCCCUCCUAAGGAGAAGACUGCGGGACCGAGUCGCGUACGGAACG [A21G U53A U54C C61G]	0.718
GUUCCGUUGGCGUAAUGGUAGCGCGUCUCCCCCCUAAGGAGAAGACUGCGCGUUCGAGUCACGUACGGAACG [A21G U32C G51C C61A]	0.508
GUUCCGUUGGCGUAAUGGUAGCGCGUCUCCCUCCUAAGGAGAAGACUGCGGGUUCGAGACCCGAACGGAACG [A21G U59A U64A]	≤ 0.5
GUUCCGUUGGCGUAAUGGUAGCGCGUCUCCCUCCUAAGGAGAAGACUGCGGGAUCGUGUCCCGUUCGGAACG [A21G U53A A57U A65U]	0.52
GUUCCGUUGGCGUAAUGGUAGCGCGUCUCCCUCCGAGGGAGGAGACUGCGGGUUCGAGUCCCGUACGGAACG [A21G U35G A37G A42G]	≤ 0.5
GUUCCGUUGGCGUAAUGGUAGCGCGUCUCCCUCCCAAGGAGAAGACUGCGGGUUCGAGUCCCGUUCGGAACG [A21G U35C A65U]	≤ 0.5
GUUCCGUUGGCGUAAUGGUAGCGCGUCACCCUCCUAAGGAGCAGACUGCGGGUUCGGGUCCCGUAAGGAACG [A21G U28A A42C A57G C66A]	0.6
GUUCCGUUGGCGUAAUGGUAGCGCGUCUCCCUCCUAAGGAGAAGACUGCGGGUUCGACCCCCAUACGGAACG [A21G G58C U59C G63A]	0.701
GUUCCGUUGGCGUAAUGGUAUCGCGUCUCCCUCCUGAGGAGAUGACUGCGGGUUCGAGUCCCGUACGGAACG [A21U A36G A43U]	0.729
GUUCCGUUGGCGUAAUGGUAGCGCGUCUCCCUCCCUAGGUGAAGACUGCGGGUUUGCGUCCCGUACGGAACG [A21G U35C A36U A40U C55U A57C]	≤ 0.5
GUUCCGUUGGCGUAAUGGUAUCGCGUCUCCCUCCUGAGGAGAAGACUGAGGGUUCGAGUCCCGUACGGAACG [A21U A36G C49A]	≤ 0.5
GUUCCGUUGGCGUAAUGGUAGCGCGUCUCCCACCUAAGGAGAAGACAGCGGGUUCGAGUCCCGUACGGAACG [A21G U32A U47A]	0.556
GUUCCGUUGGCGUAAUGGUAUCGCGUCUCCCUCCUGAGGAGAAGACUGCGGGUUAGAGUCCCGUACCGAACG [A21U A36G C55A G67C]	≤ 0.5
GUUCCGUUGGCGUAAUGGUAGCGCGUCUCCCUCCUAAGGAGAAGACUGCGGGUUCCAGUCCAGUACGGAACG [A21G G56C C62A]	≤ 0.5
